# Tested on: Fibroblast
# Experiment: Multiplex assay against human fibroblast
# Format: toxicity, cell-based
# Summary of the method: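 Live cells carried four stains from seeding: Hoechst33342, BioTracker Green Microtubule Cytoskeleton Dye, MitoTracker Red and Annexin V Alexa Fluor 680. They were imaged on a CQ1 microscope at 37°C and 5% CO2 after compound addition. Using CellPathfinder machine-learning gating, cells were split into Hoechst high-intensity objects or normal cells, normal cells into healthy, pyknosed or fragmented nuclei, and pyknosed cells into mitotic or apoptotic; tubulin, mitochondrial-mass and membrane-permeability phenotypes are per cents of healthy-nucleus cells.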
# [1] = 12 h, 1 µM, compound concentration 1 uM, replicate 1
# [2] = 12 h, 1 µM, compound concentration 1 uM, replicate 2
# [3] = 12 h, 10 µM, compound concentration 10 uM, replicate 1
# [4] = 12 h, 10 µM, compound concentration 10 uM, replicate 2
# [5] = 24 h, 1 µM, compound concentration 1 uM, replicate 1
# [6] = 24 h, 1 µM, compound concentration 1 uM, replicate 2
# [7] = 24 h, 10 µM, compound concentration 10 uM, replicate 1
# [8] = 24 h, 10 µM, compound concentration 10 uM, replicate 2
# [9] = 48 h, 1 µM, compound concentration 1 uM, replicate 1
# [10] = 48 h, 1 µM, compound concentration 1 uM, replicate 2
# [11] = 48 h, 10 µM, compound concentration 10 uM, replicate 1
# [12] = 48 h, 10 µM, compound concentration 10 uM, replicate 2
compound,measurement,setting,value
O=C(c1cc2c(cc1F)OC(c1ccc(F)cc1)(c1ccc(Cl)cc1Cl)O2)N1CCOCC1 (centres undefined),Population Apoptotic (%),[1],51%
same,Population Fragmented Nuclei (%),[1],18%
same,Population Healthy Nuclei (%),[1],47%
same,Population Hoechst High Intensity Objects (%),[1],13%
same,Population Membrane Permeable-Phenotype (%),[1],19%
same,Population Mitochondria Different-Phenotype (%),[1],6%
same,Population Mitotic Cells (%),[1],48%
same,Population Normal (%),[1],86%
same,Population Pyknosed Nuclei (%),[1],34%
same,Population Tubulin-Different-Phenotype (%),[1],56%
same,Total Cell Count,[1],112
same,Population Apoptotic (%),[2],50%
same,Population Healthy Nuclei (%),[2],68%
same,Population Hoechst High Intensity Objects (%),[2],7%
same,Population Membrane Permeable-Phenotype (%),[2],9%
same,Population Mitochondria Different-Phenotype (%),[2],12%
same,Population Mitotic Cells (%),[2],50%
same,Population Normal (%),[2],92%
same,Population Pyknosed Nuclei (%),[2],12%
same,Population Tubulin-Different-Phenotype (%),[2],15%
same,Total Cell Count,[2],78
same,Population Apoptotic (%),[3],71%
same,Population Fragmented Nuclei (%),[3],31%
same,Population Healthy Nuclei (%),[3],29%
same,Population Hoechst High Intensity Objects (%),[3],12%
same,Population Membrane Permeable-Phenotype (%),[3],4%
same,Population Mitochondria Different-Phenotype (%),[3],43%
same,Population Mitotic Cells (%),[3],28%
same,Population Normal (%),[3],87%
same,Population Pyknosed Nuclei (%),[3],38%
same,Population Tubulin-Different-Phenotype (%),[3],17%
same,Total Cell Count,[3],176
same,Population Fragmented Nuclei (%),[4],10%
same,Population Healthy Nuclei (%),[4],78%
same,Population Hoechst High Intensity Objects (%),[4],4%
same,Population Membrane Permeable-Phenotype (%),[4],47%
same,Population Mitochondria Different-Phenotype (%),[4],96%
same,Population Normal (%),[4],95%
same,Population Pyknosed Nuclei (%),[4],10%
same,Population Tubulin-Different-Phenotype (%),[4],100%
same,Total Cell Count,[4],52
same,Population Apoptotic (%),[5],26%
same,Population Fragmented Nuclei (%),[5],17%
same,Population Healthy Nuclei (%),[5],61%
same,Population Hoechst High Intensity Objects (%),[5],18%
same,Population Membrane Permeable-Phenotype (%),[5],18%
same,Population Mitochondria Different-Phenotype (%),[5],12%
same,Population Mitotic Cells (%),[5],73%
same,Population Normal (%),[5],81%
same,Population Pyknosed Nuclei (%),[5],21%
same,Population Tubulin-Different-Phenotype (%),[5],50%
same,Total Cell Count,[5],108
same,Population Apoptotic (%),[6],33%
same,Population Fragmented Nuclei (%),[6],5%
same,Population Healthy Nuclei (%),[6],88%
same,Population Hoechst High Intensity Objects (%),[6],10%
same,Population Membrane Permeable-Phenotype (%),[6],10%
same,Population Mitochondria Different-Phenotype (%),[6],15%
same,Population Mitotic Cells (%),[6],66%
same,Population Normal (%),[6],89%
same,Population Pyknosed Nuclei (%),[6],5%
same,Population Tubulin-Different-Phenotype (%),[6],21%
same,Total Cell Count,[6],85
same,Population Apoptotic (%),[7],67%
same,Population Fragmented Nuclei (%),[7],32%
same,Population Healthy Nuclei (%),[7],32%
same,Population Hoechst High Intensity Objects (%),[7],12%
same,Population Membrane Permeable-Phenotype (%),[7],2%
same,Population Mitochondria Different-Phenotype (%),[7],81%
same,Population Mitotic Cells (%),[7],32%
same,Population Normal (%),[7],87%
same,Population Pyknosed Nuclei (%),[7],35%
same,Population Tubulin-Different-Phenotype (%),[7],16%
same,Total Cell Count,[7],169
same,Population Apoptotic (%),[8],66%
same,Population Fragmented Nuclei (%),[8],8%
same,Population Healthy Nuclei (%),[8],62%
same,Population Hoechst High Intensity Objects (%),[8],6%
same,Population Membrane Permeable-Phenotype (%),[8],64%
same,Population Mitochondria Different-Phenotype (%),[8],100%
same,Population Mitotic Cells (%),[8],33%
same,Population Normal (%),[8],93%
same,Population Pyknosed Nuclei (%),[8],29%
same,Population Tubulin-Different-Phenotype (%),[8],100%
same,Total Cell Count,[8],58
same,Population Apoptotic (%),[9],42%
same,Population Fragmented Nuclei (%),[9],31%
same,Population Healthy Nuclei (%),[9],50%
same,Population Hoechst High Intensity Objects (%),[9],11%
same,Population Membrane Permeable-Phenotype (%),[9],15%
same,Population Mitochondria Different-Phenotype (%),[9],11%
same,Population Mitotic Cells (%),[9],57%
same,Population Normal (%),[9],88%
same,Population Pyknosed Nuclei (%),[9],18%
same,Population Tubulin-Different-Phenotype (%),[9],43%
same,Total Cell Count,[9],119
same,Population Apoptotic (%),[10],33%
same,Population Fragmented Nuclei (%),[10],18%
same,Population Healthy Nuclei (%),[10],73%
same,Population Hoechst High Intensity Objects (%),[10],12%
same,Population Membrane Permeable-Phenotype (%),[10],8%
same,Population Mitochondria Different-Phenotype (%),[10],5%
same,Population Mitotic Cells (%),[10],66%
same,Population Normal (%),[10],87%
same,Population Pyknosed Nuclei (%),[10],7%
same,Population Tubulin-Different-Phenotype (%),[10],37%
same,Total Cell Count,[10],90
same,Population Apoptotic (%),[11],80%
same,Population Fragmented Nuclei (%),[11],33%
same,Population Healthy Nuclei (%),[11],42%
same,Population Hoechst High Intensity Objects (%),[11],14%
same,Population Membrane Permeable-Phenotype (%),[11],1%
same,Population Mitochondria Different-Phenotype (%),[11],70%
same,Population Mitotic Cells (%),[11],20%
same,Population Normal (%),[11],85%
same,Population Pyknosed Nuclei (%),[11],24%
same,Population Tubulin-Different-Phenotype (%),[11],6%
same,Total Cell Count,[11],167
same,Population Apoptotic (%),[12],81%
same,Population Fragmented Nuclei (%),[12],34%
same,Population Healthy Nuclei (%),[12],56%
same,Population Hoechst High Intensity Objects (%),[12],12%
same,Population Membrane Permeable-Phenotype (%),[12],0%
same,Population Mitochondria Different-Phenotype (%),[12],90%
same,Population Mitotic Cells (%),[12],18%
same,Population Normal (%),[12],87%
same,Population Pyknosed Nuclei (%),[12],9%
same,Population Tubulin-Different-Phenotype (%),[12],3%
same,Total Cell Count,[12],133
